Data on 2 compounds can be found in paper PMC10405366 (Molecular pharmaceutics, 2023).

Data set [1] in a line: Stability in mouse plasma lithium heparin and QC extracts. The format is in vitro ADME.
Data set [2] in a line: Stability in Tween80:Captex200P:0.9% saline formulation. The class given is physicochemical. The method, boiled down: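 The dried succinate was taken up in Tween 80:Captex 200P at 1 mg/mL. It was vortexed 30 s, sonicated 30 min and shaken about 16 h at 100 rpm at room temperature. It was then diluted in 0.9% saline to 0.1 mg/mL and serially diluted to 0.05 and 0.025 mg/mL. At 0, 1 and 4 h, aliquots were diluted 20-fold in acetone, with storage at 4 °C in between. Analysis was by UPLC-PDA-HRMS against acetone standards.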

For data set [3], the system named is female athymic nude (nu/nu) mice. As to the kind of experiment: 14 day tolerability study, IP every 2 days. The class given is in vivo, mouse. The method, boiled down: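 Female athymic nude mice (CrTac:NCr-Foxn1nu, 7–8 weeks) were randomized, n = 5 per group. Parent compound was given at 0.1, 0.25, 0.5 or 1.0 mg/kg, or the succinate at molar-equivalent 0.114, 0.285, 0.570 or 1.14 mg/kg. Vehicle was Tween80:Captex200:0.9% saline (8:2:90 v/v). Dosing was IP every 2 days for 14 days. Body weight was recorded every 2 days before dosing, and gross necropsy plus H&E histopathology were done.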

For data set [4] the following is noted: cited from earlier work.
Another data set concerns MDA-MB-231. As to the kind of experiment: Cell viability assay. As to conditions: MDA-MB-231. The class given is cell-based, human. The method, boiled down: (§1)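 RPMI1640 (OVCAR3, OVCAR4, MDA-MB-435) or DMEM (OVCAR8, MDA-MB-231) was used, with 10% FBS and penicillin/streptomycin. Cells were STR-validated and kept below 20 passages. Cells were plated at 5000 per well overnight, then given test compound at final 0.95–250 nM (nine levels, 0.5% DMSO) for 72 h at 37 °C. Viability was read by CellTiter-Blue absorbance, and IC50 was taken relative to DMSO. Paclitaxel (0.39–100 nM) was the control, with three biological replicates.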

Another data set concerns OVCAR3. As to the kind of experiment: Cell viability assay. The format is cell-based, human. The following applies: OVCAR3. The method, boiled down:
as §1

For data set [5], the system named is OVCAR8-RFP cells xenografted IP. Briefly: OVCAR8-RFP IP xenograft. The class given is in vivo, mouse.
In another data set the test system is OVCAR8. Briefly: Cell viability assay. The format is cell-based, human. The method, boiled down: as §1
The test system of the next data set is OVCAR4. Briefly: Cell viability assay. The format is cell-based, human. The method, boiled down: as §1

Consider `CN1C(=O)[C@]23SS[C@@]1(C)C(=O)N2[C@H]1Nc2ccccc2[C@@]1([C@@]12c4ccccc4N[C@@H]1N1C(=O)[C@]4(C)SS[C@]1(C(=O)N4C)[C@H]2OC(=O)CCC(=O)O)[C@@H]3O` [verticillin A succinate], for which, in data set [1], the “stability in mouse plasma lithium heparin” value was “poor stability”. Besides, the “stability of QC extracts” value in [1] (4 °C autosampler, after approximately 19 h) is reported as “not stable”. Besides, the “verticillin A succinate levels in formulation” value is “below the detection limit (BDL) or NF” in data set [2] (4 h after preparation, stored at 4 °C) and “below the quantitation limit (BQL) or not found/detected (NF)” in data set [2] (immediately after preparation, all concentration levels tested). The stability in formulation result in data set [2] (Tween80:Captex200P:0.9% saline, 0.1, 0.05 and 0.025 mg/mL, degrades almost immediately to verticillin A) is “not stable”. In addition, the “early removal of mice” value is 13 day of treatment in data set [3] (0.570 mg/kg IP every 2 days) and 8 days of treatment in data set [3] (1.14 mg/kg IP every 2 days). Besides, the tolerability result was “poorly tolerated” in [3] (two higher dose levels, 0.570 and 1.14 mg/kg IP every 2 days); “well tolerated” in [3] (two lower dose levels, 0.114 and 0.285 mg/kg IP every 2 days, 14 days). Besides, the solubility result in data set [4] is recorded as “greatly improved solubility”. The cytotoxic activity entry in the data set with MDA-MB-231 and in the data set on OVCAR3 was “pronounced cytotoxic activities” each time.
For the compound `CN1C(=O)[C@]23SS[C@@]1(C)C(=O)N2[C@H]1Nc2ccccc2[C@@]1([C@@]12c4ccccc4N[C@@H]1N1C(=O)[C@@]4(C)SS[C@]1(C(=O)N4C)[C@H]2O)[C@@H]3O` [verticillin A], in data set [5] (0.25 mg/kg in DMSO twice weekly for four weeks), the “liver and organ gross morphology” value is on record as “did not demonstrate changes in liver morphology”. Moreover, the tumor burden entry in [5] (0.25 mg/kg twice weekly for four weeks, compared to DMSO) is “reduced”. Further, the “early removal of mice” value in data set [3] (0.5 mg/kg IP every 2 days) is given as 13 day of treatment; in [3] (1.0 mg/kg IP every 2 days) it was 8 days of treatment. Besides, in data set [3] (IP every 2 days, 14 days, female athymic nude mice), the “maximal tolerated IP dose” value stood at 0.25 mg/kg. The tolerability entry is “poorly tolerated” in data set [3] (two higher dose levels, 0.5 and 1.0 mg/kg IP every 2 days); “well tolerated” in data set [3] (two lower dose levels, 0.100 and 0.250 mg/kg IP every 2 days, 14 days). Also, the cytotoxic activity result in the data set with MDA-MB-231 is reported as “pronounced cytotoxic activities”; in the data set on OVCAR3, “pronounced cytotoxic activities”; in the data set with OVCAR8 it was “nanomolar cytotoxic activity”; with OVCAR4 it was “nanomolar cytotoxic activity”.
